Source: ChEMBL document CHEMBL1140440, “Simple but highly effective three-dimensional chemical-feature-based pharmacophore model for diketo acid derivatives as hepatitis C virus RNA-dependent RNA polymerase inhibitors” (J Med Chem, 2005)

What follows are molecules tested against RNA-directed RNA polymerase (Hepacivirus hominis, UniProt O39930) (assay: Inhibitory concentration against NS5B HCV polymerase using [alpha-32P]UTP as radioligand (30 degree C for 2 h, at pH 7.5 with Tris-HCl buffer)).
How it was run: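 Recombinant HCV RdRp (1 nM) in 20 mM Tris-HCl pH 7.5, 5 mM MgCl2, 1 mM DTT, 1 mM EDTA, RNase inhibitor, 50 µg/mL actinomycin D, 10 µg/mL RNA template, 0.5 mM ATP/CTP/GTP, [α-32P]UTP, limiting nucleotide 10 µM. 30 °C, 2 h; proteinase K stop, extraction, urea-PAGE, phosphorimaging. IC50s rescaled by a reference inhibitor's measured/literature IC50 ratio.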

Sequence of RNA-directed RNA polymerase (O39930 whole entry): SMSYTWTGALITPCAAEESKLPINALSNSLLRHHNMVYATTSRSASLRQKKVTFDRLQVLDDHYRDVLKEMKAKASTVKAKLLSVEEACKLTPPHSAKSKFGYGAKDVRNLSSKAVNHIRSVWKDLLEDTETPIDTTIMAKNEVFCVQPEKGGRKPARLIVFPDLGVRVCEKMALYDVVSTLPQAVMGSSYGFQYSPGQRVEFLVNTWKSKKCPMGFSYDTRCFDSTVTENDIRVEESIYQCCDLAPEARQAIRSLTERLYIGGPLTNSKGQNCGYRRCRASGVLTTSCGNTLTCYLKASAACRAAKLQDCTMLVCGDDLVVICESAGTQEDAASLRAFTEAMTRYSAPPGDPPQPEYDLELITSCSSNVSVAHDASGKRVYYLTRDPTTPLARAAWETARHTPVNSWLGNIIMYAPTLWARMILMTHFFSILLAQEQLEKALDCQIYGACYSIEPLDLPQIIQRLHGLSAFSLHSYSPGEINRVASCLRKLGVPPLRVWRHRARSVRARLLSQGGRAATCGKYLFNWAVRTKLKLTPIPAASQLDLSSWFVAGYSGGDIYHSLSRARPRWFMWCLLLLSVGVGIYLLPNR

Point of comparison: O=C(O)C(=O)/C=C(\O)c1cccn1Cc1ccc(F)cc1, IC50 93 µM. Against it:
- O=C(O)C(=O)/C=C(\O)c1cccc(OCc2ccccc2)c1 — 12-fold lower, 8 µM
- O=C(O)C(=O)/C=C(\O)c1ccccc1 — 17-fold lower, 5.6 µM
- O=C(O)C(=O)/C=C(\O)c1cccc(O)c1 — 93-fold lower, 1 µM
- O=C(O)C(=O)/C=C(\O)c1cccc(OCc2cc(-c3ccccc3)on2)c1 — 16-fold lower, 6 µM
- O=C(O)C(=O)/C=C(\O)c1cccc(NC(=O)C(=O)O)c1 — 4.9-fold lower, 19 µM
- O=C(O)C(=O)/C=C(\O)c1ccc(Cc2ccc(F)cc2)s1 — within 1.5-fold, 65 µM
- O=C(O)C(=O)/C=C(\O)c1cccn1Cc1ccc2ccccc2c1 — 7.2-fold lower, 13 µM
- O=C(O)C(=O)/C=C(\O)c1cccc(Oc2ccccc2)c1 — 4.9-fold lower, 19 µM
- Cn1cc(/C(O)=C/C(=O)C(=O)O)cc1Cc1cccc(F)c1 — 4.4-fold lower, 21 µM
- O=C(O)C(=O)/C=C(\O)c1cccc(OCc2cccc(Oc3ccccc3)c2)c1 — 1.9-fold lower, 50 µM
- Cc1ccc(/C(O)=C/C(=O)C(=O)O)o1 — 1.6-fold lower, 58 µM
- O=C(O)C(=O)/C=C(\O)c1ccccc1Cc1ccc(F)cc1 — 11-fold lower, 8.3 µM
- O=C(O)C(=O)/C=C(\O)c1ccc(Cc2cccc(F)c2)s1 — within 1.5-fold, 74 µM
- N#CCCCOc1ccccc1/C(O)=C/C(=O)C(=O)O — 240-fold lower, 0.38 µM
- COc1cccc(/C(O)=C/C(=O)C(=O)O)c1 — 2.3-fold lower, 40 µM
- O=C(O)C(=O)/C=C(\O)c1ccsc1 — 23-fold lower, 4 µM
- N#Cc1cccc(Cn2ccc(/C(O)=C/C(=O)C(=O)O)c2)c1 — 20-fold lower, 4.6 µM
- O=C(O)C(=O)/C=C(\O)c1ccc(Cc2ccccc2)s1 — within 1.5-fold, 68 µM
- N#CCCCOc1ccc(O)cc1/C(O)=C/C(=O)C(=O)O — 850-fold lower, 0.11 µM
- O=C(O)C(=O)/C=C(\O)C12C[C@H]3C[C@@H](C1)C[C@@H](C2)C3 — 14-fold lower, 6.7 µM
- O=C(O)C(=O)/C=C(\O)c1cccn1Cc1c(F)cccc1F — 13-fold lower, 7.4 µM
- O=C(O)C(=O)/C=C(\O)c1ccc(N2CCCCC2)s1 — 11-fold lower, 8.2 µM
- O=C(O)C(=O)/C=C(\O)c1cnc2cc(Cl)ccc2c1O — 3.6-fold lower, 26 µM
- N#Cc1ccccc1Cn1cccc1/C(O)=C/C(=O)C(=O)O — 15-fold lower, 6.3 µM
- Cc1cc(C)c(/C(O)=C/C(=O)C(=O)O)s1 — 11-fold lower, 8.2 µM
- O=C(O)C(=O)/C=C(O)/C=C/c1cccn1Cc1cccc(F)c1 — 5.2-fold lower, 18 µM
- O=C(O)C(=O)/C=C(\O)c1cccc(-c2ccccc2)c1 — 3.3-fold lower, 28 µM
- Cc1sc(-c2ccccc2)cc1/C(O)=C/C(=O)C(=O)O — 1.8-fold higher, 167 µM
- Cc1cc(/C(O)=C/C(=O)C(=O)O)c(C)o1 — 6.6-fold lower, 14 µM
- CCCCS(=O)(=O)N1CCCC(Cc2ccc(Cl)cc2)(/C(O)=C/C(=O)C(=O)O)C1 (stereo unspecified) — within 1.5-fold, 81.4 µM
- O=C(O)C(=O)/C=C(\O)c1ccc(Cc2cccc(Cl)c2)s1 — within 1.5-fold, 82 µM
- Cc1coc(C)c1/C(O)=C/C(=O)C(=O)O — 1.9-fold lower, 48 µM
- COc1ccc(Cn2cccc2/C=C/C(O)=C/C(=O)C(=O)O)cc1 — 5.8-fold lower, 16 µM
- N#Cc1cccc(Cl)c1COc1cc(O)cc(/C(O)=C/C(=O)C(=O)O)c1 — 930-fold lower, 0.1 µM
- O=C(O)C(=O)/C=C(\O)c1cccc(NS(=O)(=O)c2cc(Cl)c(Cl)cc2Cl)c1 — 1900-fold lower, 0.049 µM
- O=C(O)C(=O)/C=C(\O)c1cccc(NS(=O)(=O)c2cc(Cl)cc(Cl)c2)c1 — 660-fold lower, 0.14 µM
- O=C(O)C(=O)/C=C(\O)c1cc2c(s1)-c1cc(F)ccc1OC2 — 3.4-fold lower, 27 µM
- Cn1cc(C(=O)c2ccc(F)cc2)cc1/C=C/C(O)=C/C(=O)C(=O)O — 5.8-fold lower, 16 µM
- O=C(O)C(=O)/C=C(\O)c1ccco1 — 1.9-fold lower, 50 µM
- O=C(O)C(=O)/C=C(\O)c1ccsc1Cc1ccc(F)cc1 — 5.2-fold lower, 18 µM
- O=C(O)C(=O)/C=C(\O)c1cccn1Cc1ccc(O)cc1 — 7.2-fold lower, 13 µM
- O=C(O)C(=O)/C=C(\O)c1ccc(-c2ccc(F)c(Cl)c2)o1 — 2.3-fold lower, 41 µM
- O=C(O)C(=O)/C=C(\O)c1ccccc1OCc1ccccc1 — 2.1-fold lower, 44 µM
- O=C(O)C(=O)/C=C(\O)c1cccn1Cc1cccc(F)c1 — 3.1-fold lower, 30 µM
- O=C(O)C(=O)/C=C(\O)c1cc(I)cn1Cc1ccc(F)cc1 — 5.2-fold lower, 18 µM
- O=C(O)C(=O)/C=C(\O)c1cccc(N2CCCC2)c1 — within 1.5-fold, 84 µM
- O=C(O)C(=O)/C=C(\O)c1sccc1Cc1cccc(F)c1 — 9.4-fold lower, 9.9 µM
- O=C(O)C(=O)/C=C(\O)c1cccc(OCc2cccc3ccccc23)c1 — 140-fold lower, 0.67 µM
- N#CCCCCn1cccc1/C(O)=C/C(=O)C(=O)O — 7.2-fold lower, 13 µM
- Cc1cccc(/C(O)=C/C(=O)C(=O)O)c1 — 7.8-fold lower, 12 µM
- O=C(O)C(=O)/C=C(\O)c1ccsc1Sc1cccc(Cl)c1 — 12-fold lower, 7.5 µM
- COc1cccc(Cn2cccc2/C(O)=C/C(=O)C(=O)O)c1 — 12-fold lower, 7.6 µM
- O=C(O)C(=O)/C=C(\O)c1cccc(NCc2ccccc2)c1 — 5.5-fold lower, 17 µM
- O=C(O)C(=O)/C=C(\O)c1cccn1Cc1ccccc1 — 3.2-fold lower, 29 µM
- Cc1ccc(/C(O)=C/C(=O)C(=O)O)c(C)c1 — 46-fold lower, 2 µM
- O=C(O)C(=O)/C=C(\O)c1cccc(OCc2ccsc2C(=O)O)c1 — 98-fold lower, 0.95 µM
- O=C(O)C(=O)/C=C(O)/C=C/c1c[nH]c2ccc(Cl)cc12 — 5.2-fold lower, 18 µM
- N#Cc1cc(Cl)c(Cl)cc1COc1cccc(/C(O)=C/C(=O)C(=O)O)c1 — 1700-fold lower, 0.056 µM
- O=C(O)C(=O)/C=C(\O)c1ccsc1Cc1cccc(F)c1 — within 1.5-fold, 80 µM
- O=C(O)C(=O)/C=C(\O)c1cccn1Cc1ccccc1Cl — 3.9-fold lower, 24 µM
- O=C(O)C(=O)/C=C(\O)c1cccc(Cc2cc(Br)cc(Br)c2)c1 — 2.9-fold lower, 32 µM
- O=C(O)C(=O)/C=C(\O)c1cccc(OCc2ccc(-c3ccccc3)cc2)c1 — 1.9-fold lower, 50 µM
- O=C(O)C(=O)/C=C(\O)c1cc(O)cc(OCc2ccccc2)c1 — 66-fold lower, 1.4 µM
- Cc1ccccc1Cn1cccc1/C=C/C(O)=C/C(=O)C(=O)O — 5.2-fold lower, 18 µM
- Cc1ccc(Cn2cccc2/C=C/C(O)=C/C(=O)C(=O)O)cc1 — 3.3-fold lower, 28 µM
